Results: ChEMBL document CHEMBL4184291, “Discovery of N-arylpyrroles as agonists of GPR120 for the treatment of type II diabetes” (Bioorg Med Chem Lett, 2018)
Numbering of substitutions follows the chain as printed. pEC50: −log10 of the molar value.

Tests used:
Mus musculus [1] = assay: Antiobesity activity in diet-induced obesity C57Bl6/J mouse model assessed as change in plasma insulin level at 10 mg/kg qd for 15 days measured on day 15 post 6 hrs fasting; assay type: functional
Mus musculus [2] = assay: Antiobesity activity in diet-induced obesity C57Bl6/J mouse model assessed as basal insulin level in plasma at 10 mg/kg bid for 15 days measured on day 15 post 6 hrs fasting (reference value: 16959 +/- 4943 pg/ml); assay type: functional
Mus musculus [3] = assay: Antiobesity activity in diet-induced obesity C57Bl6/J mouse model assessed as change in plasma glucose level at 10 mg/kg bid for 15 days measured on day 15 post 6 hrs fasting; assay type: functional
Cavia porcellus [4] = assay: Cardiotoxicity in guinea pig assessed as effect on ECG morphology at 22.4 mg/kg; assay type: toxicity, organism-based; conditions: in vivo
Mus musculus [5] = assay: Oral bioavailability in mouse at 14.6 mg/kg by LC-MS/MS analysis; assay type: ADME, organism-based; conditions: in vivo
Cytochrome P450 3A4 = Cytochrome P450 3A4 (Homo sapiens, UniProt P08684); assay: Inhibition of CYP3A4 (unknown origin); assay type: ADME
[6] = Clearance in rat at 2 mg/kg, iv by LC-MS/MS analysis; assay type: ADME, organism-based; conditions: in vivo
[7] = Protein binding in mouse plasma; assay type: ADME, cell-free; conditions: read-out: PPB (converted)
[8] = target: T1, Free fatty acid receptor 4 (Homo sapiens, UniProt Q5NUL3); assay: Agonist activity at GPR120 in human HT-29 cells assessed as intracellular calcium flux; assay type: functional, cell-based
T1 sequence (Q5NUL3 whole entry): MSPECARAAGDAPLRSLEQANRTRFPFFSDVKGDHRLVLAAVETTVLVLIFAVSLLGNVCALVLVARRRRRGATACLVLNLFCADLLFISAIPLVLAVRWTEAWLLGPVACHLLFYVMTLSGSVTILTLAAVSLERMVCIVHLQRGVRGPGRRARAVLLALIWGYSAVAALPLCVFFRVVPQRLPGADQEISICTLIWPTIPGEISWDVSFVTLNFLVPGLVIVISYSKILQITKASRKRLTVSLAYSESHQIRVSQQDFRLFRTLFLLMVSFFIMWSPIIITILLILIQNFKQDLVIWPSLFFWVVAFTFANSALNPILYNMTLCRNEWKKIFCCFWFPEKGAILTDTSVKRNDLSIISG
Procedure, shortened: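 Calcium-flux EC50 measured in HT-29 cells, a low-expressing line with endogenous GPR120.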

[9] = target: T2, Free fatty acid receptor 4 (Mus musculus, UniProt Q7TMA4); assay: Agonist activity at recombinant mouse GPR120 expressed in HEK293 cells; assay type: functional, cell-based
T2 sequence (Q7TMA4 whole entry): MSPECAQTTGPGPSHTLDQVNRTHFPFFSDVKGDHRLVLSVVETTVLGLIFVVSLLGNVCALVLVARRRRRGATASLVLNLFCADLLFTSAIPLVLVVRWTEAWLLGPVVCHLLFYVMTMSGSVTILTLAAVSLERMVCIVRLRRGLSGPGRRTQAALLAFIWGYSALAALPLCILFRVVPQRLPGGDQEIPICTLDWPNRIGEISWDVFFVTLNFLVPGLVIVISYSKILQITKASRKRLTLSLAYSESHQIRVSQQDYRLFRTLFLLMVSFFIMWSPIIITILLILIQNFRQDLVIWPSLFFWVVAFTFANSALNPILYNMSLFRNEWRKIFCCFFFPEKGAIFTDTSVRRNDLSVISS

Mus musculus [10] = assay: Antiobesity activity in diet-induced obesity C57Bl6/J mouse model assessed as change in plasma insulin level at 30 mg/kg qd for 15 days measured on day 15 post 6 hrs fasting; assay type: functional
[11] = Clearance in dog at 1 mg/kg, iv by LC-MS/MS analysis; assay type: ADME, organism-based, Canis lupus familiaris; conditions: in vivo
[12] = Protein binding in human plasma; assay type: ADME, cell-free; conditions: read-out: PPB (converted)
[13] = Cmax in rat at 10 mg/kg, po by LC-MS/MS analysis; assay type: ADME, organism-based; set-up: dose 10 mg/kg, route oral; conditions: in vivo
Cytochrome P450 2C9 = Cytochrome P450 2C9 (Homo sapiens, UniProt P11712); assay: Inhibition of CYP2C9 (unknown origin); assay type: ADME
Mus musculus [14] = assay: Glucose lowering effect in GPR120 knock out mouse assessed as plasma glucose AUC at 10 mg/kg administered 30 mins prior to glucose challenge measured up to 90 mins post dose by ipGTT (reference value: 7319 mg/dL.min); assay type: functional, organism-based; set-up: time < 1.5 hr, dose 10 mg/kg
Procedure, shortened: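 Intraperitoneal glucose tolerance test in GPR120 knockout mice at 10 mg/kg. Wild-type mice were run in parallel, and glucose lowering was compared with vehicle-treated animals.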

Mus musculus [15] = assay: Antidiabetic activity in diet-induced obese C57Bl/6 mouse model assessed as change in plasma glucose AUC at 1 mg/kg, po administered 30 mins prior to glucose challenge measured up to 90 mins post dose by OGTT; assay type: functional
Procedure, shortened: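 Diet-induced obese mice dosed orally at 0.1–3.0 mg/kg 30 min before an oral glucose load (time 0). Glucose followed from 30 min pre-glucose to 90 min post-glucose. Saxagliptin 1 mg/kg was the positive control.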

Cavia porcellus [16] = assay: Cardiotoxicity in guinea pig assessed as effect on QT interval at 22.4 mg/kg; assay type: toxicity, organism-based; conditions: in vivo
[17] = AUClast in rat at 10 mg/kg, po by LC-MS/MS analysis; assay type: ADME, organism-based; set-up: dose 10 mg/kg, time 0 - last, route oral; conditions: in vivo
Mus musculus [18] = assay: Antiobesity activity in diet-induced obesity C57Bl6/J mouse model assessed as basal glucose level in plasma at 10 mg/kg qd for 15 days measured on day 15 post 6 hrs fasting (reference value: 187 +/- 24 mg/dL); assay type: functional
[19] = Oral bioavailability in dog at 5 mg/kg by LC-MS/MS analysis; assay type: ADME, organism-based, Canis lupus familiaris; conditions: in vivo
Cavia porcellus [20] = assay: Cardiotoxicity in guinea pig assessed as effect on PQ interval at 22.4 mg/kg; assay type: toxicity, organism-based; conditions: in vivo
[21] = target: Free fatty acid receptor 1 (Homo sapiens, UniProt O14842); assay: Agonist activity at human GPR40; assay type: functional
[22] = target: T3, Free fatty acid receptor 4 (Rattus norvegicus, UniProt Q2AC31); assay: Agonist activity at recombinant rat GPR120 expressed in HEK293 cells; assay type: functional, cell-based
T3 sequence (Q2AC31 whole entry): T2 sequence (Q7TMA4 whole entry) with H15R, L17P, V42L, A66V, A75V, N328S, D348E, V351I, S361T

[23] = Half life in rat at 10 mg/kg, po by LC-MS/MS analysis; assay type: ADME, organism-based; conditions: in vivo
[24] = Volume of distribution at steady state in dog at 1 mg/kg, iv by LC-MS/MS analysis; assay type: ADME, organism-based, Canis lupus familiaris; conditions: in vivo, read-out: Vdss
Mus musculus [25] = assay: Antiobesity activity in diet-induced obesity C57Bl6/J mouse model assessed as reduction in body weight at 30 mg/kg qd for 15 days measured on day 15 post 6 hrs fasting relative to control; assay type: functional; set-up: scale not given: the % may be the effect or the level left
Cavia porcellus [26] = assay: Cardiotoxicity in guinea pig assessed as effect on body temperature at 22.4 mg/kg; assay type: toxicity, organism-based; conditions: in vivo
[27] = Protein binding in rat plasma; assay type: ADME, cell-free; conditions: read-out: PPB (converted)

Sequence of Cytochrome P450 3A4 (P08684 whole entry): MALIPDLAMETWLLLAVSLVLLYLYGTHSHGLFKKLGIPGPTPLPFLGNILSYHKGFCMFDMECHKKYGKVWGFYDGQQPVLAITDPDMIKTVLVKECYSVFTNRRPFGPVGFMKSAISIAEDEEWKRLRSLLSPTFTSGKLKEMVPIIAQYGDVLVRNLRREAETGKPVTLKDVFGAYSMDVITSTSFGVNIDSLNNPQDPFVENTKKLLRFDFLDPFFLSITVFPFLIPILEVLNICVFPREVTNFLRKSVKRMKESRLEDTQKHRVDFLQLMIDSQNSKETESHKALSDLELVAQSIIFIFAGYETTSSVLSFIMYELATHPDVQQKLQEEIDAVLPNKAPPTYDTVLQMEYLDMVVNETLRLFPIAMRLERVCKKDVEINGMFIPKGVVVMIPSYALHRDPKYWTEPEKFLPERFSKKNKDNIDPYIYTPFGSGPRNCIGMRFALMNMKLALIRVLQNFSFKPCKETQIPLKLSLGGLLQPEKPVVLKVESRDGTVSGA
Sequence of Cytochrome P450 2C9 (P11712 whole entry): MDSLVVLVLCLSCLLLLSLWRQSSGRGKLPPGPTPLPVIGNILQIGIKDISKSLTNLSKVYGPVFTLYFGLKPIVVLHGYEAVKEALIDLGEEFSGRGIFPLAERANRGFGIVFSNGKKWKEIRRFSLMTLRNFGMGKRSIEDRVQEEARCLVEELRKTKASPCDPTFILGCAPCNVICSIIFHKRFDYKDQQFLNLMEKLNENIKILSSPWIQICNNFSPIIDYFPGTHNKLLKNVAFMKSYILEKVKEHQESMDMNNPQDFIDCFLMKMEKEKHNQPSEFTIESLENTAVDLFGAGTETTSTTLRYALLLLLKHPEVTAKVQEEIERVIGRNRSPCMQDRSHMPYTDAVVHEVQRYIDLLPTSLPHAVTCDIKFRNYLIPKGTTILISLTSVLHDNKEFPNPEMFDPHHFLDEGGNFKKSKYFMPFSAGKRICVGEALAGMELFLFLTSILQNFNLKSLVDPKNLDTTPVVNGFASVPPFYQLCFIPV
Sequence of Free fatty acid receptor 1 (O14842 whole entry): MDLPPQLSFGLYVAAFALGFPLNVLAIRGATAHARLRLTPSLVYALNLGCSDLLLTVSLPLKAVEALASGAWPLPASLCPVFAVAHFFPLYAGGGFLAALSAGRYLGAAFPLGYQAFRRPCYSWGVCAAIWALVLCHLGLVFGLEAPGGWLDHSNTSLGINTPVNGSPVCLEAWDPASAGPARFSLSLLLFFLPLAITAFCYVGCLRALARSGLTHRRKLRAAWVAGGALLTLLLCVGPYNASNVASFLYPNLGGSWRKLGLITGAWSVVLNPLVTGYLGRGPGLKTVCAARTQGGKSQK

Question: What does the source list for `O=C(O)CCc1cc(F)c(OCc2c(C(F)(F)F)ccn2-c2ccc(Cl)cc2)c(F)c1`?
Answer: Activity (Mus musculus [1]): 457 pg/mL; Activity (Mus musculus [2]): 16966 pg/mL; Activity (Mus musculus [3]): -16.4 mg/dL; Activity (Cavia porcellus [4]): Non-Toxic; F (Mus musculus [5]): 166%; INH (Cytochrome P450 3A4): > 10 µM; clearance [6]: 3.2 mL/min/kg; fraction unbound [7]: 0.0037; pEC50 [8]: 6.86; pEC50 [9]: 6.71; Activity (Mus musculus [10]): -3450 pg/mL; clearance [11]: 2.45 mL/min/kg; fraction unbound [12]: 0.0008; Cmax [13]: 11600 ng/mL; INH (Cytochrome P450 2C9): 7 µM; AUC (Mus musculus [14]): 7430 mg/dL·min; Activity (Mus musculus [15]): -54%; Activity (Cavia porcellus [16]): Non-Toxic; AUC(0-t) [17]: 60900 ng·h/mL; Activity (Mus musculus [18]): 202 mg/dL; bioavailability [19]: 145%; Activity (Cavia porcellus [20]): Non-Toxic; pEC50 [21]: 5.48; pEC50 [22]: 6.15; half-life [23]: 2.87 h; Vd [24]: 0.52 L/kg; Activity (Mus musculus [25]): 4.6%; Activity (Cavia porcellus [26]): Non-Toxic; fraction unbound [27]: 0.0017
